# Measurements of several laboratories.
# Compare with care: the assays were run in different laboratories.
# Read-out: cell growth or viability
Structure (SMILES),cell line,test,setting,endpoint,value
O=C1Nc2ccccc2C1=NNc1nnc2n1N=C(c1ccccc1)CS2,OVCAR-4,SRB,10 µM,inhibition,41%
Cn1nnc2c(C(N)=O)ncn2c1=O,AZ-521,,,EC50,173 µM
CCOc1ccc(/C=C2\SC(=S)N(CC(=O)Nc3ccccc3)C2=O)cc1,A549,MTT,10 µM,inhibition,48.2%
NC(=O)c1cc(Cl)ccc1NC(=O)COc1ccccc1,OVCAR-4,,,GI50,> 100 µM
COc1cccc(Oc2ccccc2NC(=O)CNC(=O)c2cccc3ccccc23)c1,OVCAR-4,SRB,48 h,GI50,0.776 µM
COc1cc(-c2ccc(-c3ccc(C(=N)N)nc3)s2)cc(OC)c1OC,OVCAR-4,SRB,,GI50,2.69 µM
COc1cccc(NC(=O)CN2C(=O)/C(=C/c3cccs3)SC2=S)c1,A549,MTT,10 µM,inhibition,12.4%
CC(C)C[C@H](NC(=O)[C@H](Cc1ccccc1)NC(=O)c1cnccn1)B(O)O,HCC38,ATP luminescence,,IC50,0.0099 µM
COc1cccc(NC(=O)CN2C(=O)/C(=C/c3ccco3)SC2=S)c1,A549,MTT,10 µM,inhibition,13.7%
COc1ccc(-c2ccc(-c3ccc(C(=N)N)nc3)s2)cc1Cl,OVCAR-4,SRB,,GI50,1.74 µM
